Assay results as given in ChEMBL document CHEMBL3351792, “Limonoids from the Leaves and Twigs of Walsura yunnanensis” (J Nat Prod, 2014).

What was measured:
Format in all cases: functional, cell-based
[1] = Cytotoxicity against human HL60 cells after 48 hrs by MTS assay; details: HL-60, 48 h
Outline: (§1)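 Cells grown in RPMI 1640 with 10% FBS and penicillin/streptomycin at 37 °C under 5% CO2. Adherent lines were seeded at 1 × 10^4 cells/well and left to attach for 12 h. Compounds in DMSO were tested at 0.064, 0.32, 1.6, 8 and 40 μM, in triplicate, for 48 h, with cisplatin as positive control. MTS was then added and formazan dissolved in 20% SDS (12 h, room temperature). OD read at 490 nm; IC50 by Reed and Muench method.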

[2] = system: SMMC-7721; assay: Cytotoxicity against human SMMC7721 cells after 48 hrs by MTS assay; details: SMMC-7721, 48 h; outline: as §1
[3] = system: A549; assay: Cytotoxicity against human A549 cells after 48 hrs by MTS assay; details: A549, 48 h; outline: as §1
[4] = system: MCF7; assay: Cytotoxicity against human MCF7 cells after 48 hrs by MTS assay; details: MCF7, 48 h; outline: as §1
[5] = system: SW480; assay: Cytotoxicity against human SW480 cells after 48 hrs by MTS assay; details: SW480, 48 h; outline: as §1
[6] = Cytotoxicity against human BEAS2B cells after 48 hrs by MTS assay; details: BEAS-2B

Row | SMILES | IC50 [1] [µM] | IC50 [2] [µM] | IC50 [3] [µM] | IC50 [4] [µM] | IC50 [5] [µM] | IC50 [6] [µM]
1 | CO[C@@H]1C=C([C@@H]2C[C@H]3O[C@@]34[C@@]2(C)C[C@H](O)[C@@H]2[C@@]3(C)C=CC(=O)C(C)(C)C3=C(O)C(=O)[C@]24C)[C@@H](OC)O1 | 3.6 | 2.4 | 3.7 | 4.2 | 3.5 | 5
2 | CC1(C)C(=O)C=C[C@@]2(C)C1=C(O)C(=O)[C@]1(C)[C@@H]2[C@@H](O)C[C@@]2(C)[C@H](C3=CC(=O)O[C@@H]3O)C[C@H]3O[C@]321 | 3.1 | 2.2 | 2.6 | 3.9 | 2.4 | 9.4
